{
  "source": "paper PMC7119000",
  "about": "(Phytomedicine, 2013)",
  "key": {"Caco-2 cell monolayers [1]": {"tested_on": "Caco-2 cell monolayers", "assay": "In vitro Caco-2 cell monolayer transport, apical-to-basolateral", "assay_type": "in vitro ADME, human", "conditions": "for Apically loaded amount retained on the apical side: Caco-2 cell transport, authors' unpublished data", "summary_of_the_method": "(§1)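 Caco-2 cells grown in high-glucose DMEM with 10% FBS and 1% nonessential amino acids at 37 °C, 5% CO2. Seeded at 1.0 × 10^5 cells/cm2 on 4.2 cm2 inserts. Monolayers with TEER >250 Ω cm2 were HBSS-washed and preincubated 1 h at 37 °C. Compound was loaded apically, with samples taken at 0–4 h. Analysed by UPLC–MS/MS; Papp = (dQ/dt)/(A × C0).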"}, "Caco-2 cell monolayers [2]": {"tested_on": "Caco-2 cell monolayers", "conditions": "flavonoids glucosides; ref the previous report; cited from earlier work"}, "[3]": {"assay": "In vitro Caco-2 cell monolayer transport, apical-to-basolateral", "assay_type": "in vitro ADME, human", "conditions": "human, Caco-2", "summary_of_the_method": "as §1"}, "[4]": {"assay_type": "in vivo, rat", "conditions": "for AUC(0-t) / Cmax / Tmax: male, SD, rat, plasma, po"}},
  "note": "Where two headings read alike, the source gives them in different places.",
  "data": [
    {"smiles": "O=c1cc(-c2ccc(O)c(O)c2)oc2cc(O[C@@H]3O[C@H](CO)[C@@H](O)[C@H](O)[C@H]3O)cc(O)c12", "note": "[Galuteolin]", "values": [
      {"measurement": "Apically loaded amount retained on the apical side", "setting": "Caco-2 cell monolayers [1]", "value": "about 100%"},
      {"measurement": "Absorption into Caco-2 cell", "setting": "Caco-2 cell monolayers [2]", "value": "cannot be well absorbed"}
    ]},
    {"smiles": "O=c1c(O[C@@H]2O[C@H](CO)[C@H](O)[C@H](O)[C@H]2O)c(-c2ccc(O)c(O)c2)oc2cc(O)cc(O)c12", "note": "[Hyperoside]", "values": [
      {"measurement": "Absorption into Caco-2 cell", "setting": "Caco-2 cell monolayers [2]", "value": "cannot be well absorbed"}
    ]},
    {"smiles": "O=c1c(O[C@@H]2O[C@H](CO)[C@H](O)[C@H](O)[C@H]2O)c(-c2ccc(O)c(O)c2)oc2cc(O)cc(O)c12", "note": "[hyperin]", "values": [
      {"measurement": "Apically loaded amount retained on the apical side", "setting": "Caco-2 cell monolayers [1]", "value": "about 100%"}
    ]},
    {"smiles": "O=C(/C=C/c1ccc(O)c(O)c1)O[C@@H]1C[C@](O)(C(=O)O)C[C@@H](O)[C@H]1O", "note": "[Chlorogenic acid]", "values": [
      {"measurement": "Papp A→B at 4 h", "setting": "[3]", "value": "19 ± 3.35", "unit": "×10⁻⁶ cm/s"},
      {"measurement": "Papp-value increased to, compared to control", "setting": "Caco-2 cell monolayers [1]; with addition of 0.1% (w/v) of COS", "value": 9800, "unit": "%"},
      {"measurement": "AUC(0-t)", "setting": "[4]; 25 mg/kg", "value": 658, "unit": "ng·h/mL"},
      {"measurement": "Cmax", "setting": "[4]; 25 mg/kg", "value": "284 ± 76.8", "unit": "ng/mL"},
      {"measurement": "Tmax", "setting": "[4]; 25 mg/kg", "value": 13.8, "unit": "min"},
      {"measurement": "AUC(0-t)", "setting": "[4]; 10 ml/kg", "value": 541, "unit": "ng·h/mL"},
      {"measurement": "Cmax", "setting": "[4]; 10 ml/kg", "value": "236 ± 61.2", "unit": "ng/mL"},
      {"measurement": "Tmax", "setting": "[4]; 10 ml/kg", "value": 30, "unit": "min"},
      {"measurement": "AUC increased to, compared to control", "setting": "[4]; with COS 25 mg/kg, rats, oral", "value": 122, "unit": "%"}
    ]},
    {"smiles": "O=c1cc(-c2ccc(O)c(O)c2)oc2cc(O[C@@H]3O[C@H](CO)[C@H](O)[C@H](O)[C@H]3O)cc(O)c12", "note": "[Luteolin-7-o--β-D-galactoside]", "values": [
      {"measurement": "Absorption into Caco-2 cell", "setting": "Caco-2 cell monolayers [2]", "value": "cannot be well absorbed"}
    ]},
    {"smiles": "C[C@@H]1O[C@@H](OC[C@H]2O[C@@H](Oc3c(-c4ccc(O)c(O)c4)oc4cc(O)cc(O)c4c3=O)[C@H](O)[C@@H](O)[C@@H]2O)[C@H](O)[C@H](O)[C@H]1O", "note": "[Rutin]", "values": [
      {"measurement": "Apically loaded amount retained on the apical side", "setting": "Caco-2 cell monolayers [1]", "value": "about 100%"},
      {"measurement": "Absorption into Caco-2 cell", "setting": "Caco-2 cell monolayers [2]", "value": "cannot be well absorbed"}
    ]}
  ]
}
